The text below walks through data of ChEMBL document CHEMBL4000155, “Synthesis and Antileukemic Activities of Piperlongumine and HDAC Inhibitor Hybrids against Acute Myeloid Leukemia Cells” (J Med Chem, 2016).

Activity calls are given as the source filed them. The calls are words filed in the database; no cut-off is given here.

Data set [1] can be described thus: Chemical stability of the compound in pH 7.4 phosphate buffer at 50 uM incubated up to 4 hrs in absence of GSH by HPLC analysis. The format is physicochemical. The following applies: pH 7.4, 4 h. Put shortly:
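Compound at 50 μM incubated with or without 5 mM GSH in phosphate buffer pH 7.4 at 37 °C for up to 4 h. Mixtures analysed by HPLC with water/0.1% formic acid/10% methanol versus 0.1% formic acid in acetonitrile, 0.5 mL/min, 10–80% B gradient over 18 min.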

For data set [2], the system named is U-937. Put plainly: Induction of cell death in p53 null human U937 cells after 24 hrs by annexin V-FITC/PI staining based flow cytometry. The format is functional. Put shortly: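 Human U937 AML cells (p53 null) in RPMI 1640 with 10% FBS, 2 mM L-glutamine, penicillin/streptomycin, 37 °C, 5% CO2. Exposed 24 h to compound alone or with SAHA; vehicle DMSO < 0.1% v/v. Annexin V-FITC/PI staining and flow cytometry, reported as % Annexin V+ cells. Three independent experiments in triplicate; one representative shown. EC50 taken as concentration giving 50% Annexin V+ cells versus vehicle.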

Data set [3] relates to MOLM-13. Put plainly: Induction of apoptosis in human MOLM13 cells harboring wild type p53/FLT3-ITD mutant at 2 uM after 24 hrs by annexin V-FITC/PI staining based flow cytometry. The format is functional. The method, boiled down: (§1)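 Cells treated 24 h, single agents or SAHA+PL at 1:1 (each drug at the stated concentration). Annexin V-FITC/PI kit staining, then flow cytometry, reported as % Annexin V+ cells. Three independent experiments in triplicate, with data from one representative experiment. DMSO <0.1% vehicle control.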

Data set [4] has as its system U-937. The experiment in a line: Cytotoxicity against p53 null human U937 cells assessed as decrease in cell viability at 0.5 to 5 uM after 24 hrs by MTT assay. The format is functional, cell-based. Put shortly:
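MCF-10A (DMEM/F12, 5% horse serum, hydrocortisone, cholera toxin, insulin, EGF) and U937 (RPMI 1640, 10% FBS) were exposed to 0.5–5 μM, alone or PL+SAHA 1:1, for 24 h. MTT 0.05 mg/mL, 3 h at 37 °C, DMSO solubilization, A570. Viability given as mean ± SD of four to six independent experiments. DMSO <0.1% vehicle control.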
Background: Formazan colour is commonly taken as a measure of viable cells.

In data set [5] the test system is U-937. Put plainly: Effect on SAHA-induced DNA damage in p53 null human U937 cells assessed as increase in gammaH2AX expression level by measuring ratio of gammaH2AX to beta-actin level at 2 uM after 24 hrs by Western blot analysis relative to control. The format is functional. The method, boiled down: (§2)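 U937 cells treated 24 h, alone or PL+SAHA. Whole-cell lysates (protease/phosphatase inhibitors) immunoblotted for γH2AX, CHK1, RAD51, Bim and XIAP. Band densitometry normalised to β-actin, then expressed as fold change relative to the untreated control.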
A general note: Immunoblotting shows a protein as a band on a membrane.

The next data set deals with HL-60. Put plainly: Antiproliferative activity against human HL60 cells after 72 hrs in presence of SAHA by MTT assay. Particulars: HL-60, 72 h. The format is functional, cell-based. The method, boiled down: (§3)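 AML cell lines grown in RPMI 1640 with 10% FBS (20% for MOLM-13), 2 mM L-glutamine and penicillin/streptomycin at 37 °C, 5% CO2. Ara-C-resistant HL-60 and CMK sublines came from stepwise cytarabine selection and were kept in 600 nM or 300 nM cytarabine respectively. Cells were treated 72 h. MTT 0.05 mg/mL, 3 h at 37 °C, DMSO solubilization, absorbance at 570 nm. IC50 given ± SEM.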

In data set [6] the test system is U-937. The experiment in a line: Effect on SAHA-induced DNA damage in p53 null human U937 cells assessed as decrease in Rad51 expression level by measuring ratio of Rad51 to beta-actin level at 2 uM after 24 hrs by Western blot analysis relative to control. It counts as functional. The method, boiled down:
as §2

Data set [7] concerns U-937. Put plainly: Induction of apoptosis in p53 null human U937 cells at 4 uM after 24 hrs in presence of SAHA by annexin V-FITC/PI staining based flow cytometry. It counts as functional. For orientation: A flow cytometer gives signals particle by particle.
The test system of data set [8] is U-937. Put plainly: Induction of apoptosis in p53 null human U937 cells at 1 uM after 24 hrs in presence of SAHA by annexin V-FITC/PI staining based flow cytometry. The format is functional. Put shortly:
as §1

Data set [9] is described as follows: Antiproliferative activity against human CMS cells after 72 hrs in presence of SAHA by MTT assay. It counts as functional, cell-based. Put shortly:
as §3

In data set [10] the test system is U-937. The experiment in a line: Induction of apoptosis in p53 null human U937 cells assessed as caspase 3 cleavage at 2 uM after 24 hrs in presence of SAHA by Western blot analysis. The format is functional, cell-based. The method, boiled down:
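U937 cells exposed for 24 h. Lysates with protease/phosphatase inhibitors were separated by SDS-PAGE, transferred to PVDF and probed for PARP and cleaved caspase-3, with β-actin as loading control.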

The next data set relates to MV4-11. Put plainly: Antiproliferative activity against human MV4-11 cells after 72 hrs in presence of SAHA by MTT assay. It counts as functional, cell-based. Particulars: MV4-11, 72 h.
Data set [11] concerns MOLM-13. The experiment in a line: Induction of apoptosis in human MOLM13 cells harboring wild type p53/FLT3-ITD mutant at 1 uM after 24 hrs in presence of SAHA by annexin V-FITC/PI staining based flow cytometry. It counts as functional. Put shortly:
as §1

A further data set relates to CMK. The experiment in a line: Antiproliferative activity against human CMK cells after 72 hrs in presence of SAHA by MTT assay. The format is functional, cell-based. Put shortly:
as §3

Data set [12] relates to U-937. Put plainly: Effect on SAHA-induced DNA damage in p53 null human U937 cells assessed as decrease in CHK1 expression level by measuring ratio of CHK1 to beta-actin level at 2 uM after 24 hrs by Western blot analysis relative to control. The format is functional. The method, boiled down: as §2
The subject of data set [13] is MOLM-13. Put plainly: Antiproliferative activity against human MOLM13 cells harboring wild type p53/FLT3-ITD mutant after 72 hrs in presence of SAHA by MTT assay. It counts as functional, cell-based. Particulars: MOLM-13, 72 h. The method, boiled down: as §3
The subject of data set [14] is MOLM-13. Put plainly: Induction of apoptosis in human MOLM13 cells harboring wild type p53/FLT3-ITD mutant at 2 uM after 24 hrs in presence of SAHA by annexin V-FITC/PI staining based flow cytometry. It counts as functional. Put shortly: as §1
The subject of data set [15] is U-937. Put plainly: Effect on SAHA-induced apoptosis in p53 null human U937 cells assessed as decrease in XIAP expression level by measuring ratio of XIAP to beta-actin level at 2 uM after 24 hrs by Western blot analysis relative to control. The format is functional. The method, boiled down:
as §2

In data set [16] the test system is U-937. The experiment in a line: Induction of DNA damage in p53 null human U937 cells at 2 uM after 20 hrs in presence of SAHA by SYBR gold staining based alkaline comet assay. The format is functional, cell-based. The method, boiled down: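 U937 cells treated 20 h with SAHA and PL alone or combined (16 h for hybrids). Alkaline single-cell gel electrophoresis, SYBR Gold staining, microscopy. Median % DNA in tail from 4 replicate gels ± s.e.m.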

The term IC50 denotes the concentration at which inhibition is half-maximal.

As for `COc1cc(/C=C/C(=O)N2CCC=CC2=O)cc(OC)c1OCCCCCCC(=O)NO`, the Stability entry in data set [1] is recorded as “Stable”. In addition, the Activity entry in the data set on U-937 [2] was “Dose-dependent effect”; in the data set with MOLM-13 [3], 65.9%. For the same molecule, the result in the data set with U-937 [4] was Active.
As for `COc1cc(/C=C/C(=O)N2CCC=CC2=O)cc(OC)c1OC` [PIPLARTINE], the Ratio in the data set on U-937 [5] is listed as 4.1; with U-937 [6], 0.9; in the data set on U-937 [12], 0.8; in the data set with U-937 [15], 0.6. Also, the IC50 was 529 nM with HL-60; 1040 nM in data set [9]; 289 nM in the data set on MV4-11; 613 nM with CMK; 934 nM in the data set with MOLM-13 [13]. Besides, the Activity in the data set on U-937 [7] is recorded as 81.1%; in the data set with U-937 [8], 6.2%; in the data set on MOLM-13 [11], 8%; in the data set on MOLM-13 [14], 53.6%. The outcome with U-937 [10] and with U-937 [16] was Active.
